pIC50: −log10 of the molar value. Activity calls are given as the source filed them. The calls are words filed in the database; no cut-off is given here.
How the values were obtained:
Format in all cases: functional, cell-based
[1] = Cytotoxicity against human PLC5 cells by MTT assay
In short: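 MTT viability assay on PLC5 hepatocellular carcinoma cells maintained in DMEM with 10% FBS, penicillin, streptomycin and amphotericin B at 37 °C, 5% CO2. IC50 is the concentration giving 50% growth inhibition, interpolated from dose–response curves.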

[2] = target: Tyrosine-protein phosphatase non-receptor type 6 (Homo sapiens) (UniProt P29350); assay: Agonist activity at SHP1 in human PLC5 cells assessed as decrease in pSTAT3-mediated Mcl1 level at 10 uM after 12 hrs by Western blot analysis
In short: (§1)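 PLC5 cells (ATCC) grown in DMEM with 10% FBS, penicillin G, streptomycin and amphotericin B at 37 °C, 5% CO2. Cells treated at 10 μM for 12 h. Lysates immunoblotted for p-STAT3, STAT3, SHP-1, Mcl-1, survivin, cyclin D1, PARP, with actin as loading control.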

[3] = target: Tyrosine-protein phosphatase non-receptor type 6 (Homo sapiens) (UniProt P29350); assay: Agonist activity at SHP1 in human PLC5 cells assessed as decrease in pSTAT3-mediated survivin level at 10 uM after 12 hrs by Western blot analysis; in short: as §1
[4] = target: Tyrosine-protein phosphatase non-receptor type 6 (Homo sapiens) (UniProt P29350); assay: Agonist activity at SHP1 in human PLC5 cells assessed as decrease in pSTAT3-mediated cyclinD1 level at 10 uM after 12 hrs by Western blot analysis; in short: as §1
[5] = target: Tyrosine-protein phosphatase non-receptor type 6 (Homo sapiens) (UniProt P29350); assay: Agonist activity at SHP1 in human PLC5 cells assessed as inhibition of STAT3 Y705 phosphorylation at 10 uM after 12 hrs by Western blot analysis; in short: as §1
[6] = target: Tyrosine-protein phosphatase non-receptor type 6 (Homo sapiens) (UniProt P29350); assay: Agonist activity at SHP1 in human PLC5 cells assessed as increase in SHP1 level at 10 uM after 12 hrs by Western blot analysis; in short: as §1
[7] = target: Tyrosine-protein phosphatase non-receptor type 6 (Homo sapiens) (UniProt P29350); assay: Agonist activity at SHP1 in human PLC5 cells assessed as inhibition of IL6-induced STAT3 phosphorylation at 10 uM incubated for 24 hrs prior to IL6-induction measured after 30 mins by sandwich ELISA
In short: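 PLC5 cells, cultured in DMEM/10% FBS with antibiotics at 37 °C, 5% CO2, were pretreated with compound at 10 μM for 24 h. IL-6 (10 ng/mL) stimulation followed for 30 min before STAT3 activity was read.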

[8] = target: Tyrosine-protein phosphatase non-receptor type 6 (Homo sapiens) (UniProt P29350); assay: Agonist activity at SHP1 in human PLC5 cells at 10 uM after 6 hrs by immunoprecipitation method

Chain of Tyrosine-protein phosphatase non-receptor type 6 (Homo sapiens) (P29350 whole entry): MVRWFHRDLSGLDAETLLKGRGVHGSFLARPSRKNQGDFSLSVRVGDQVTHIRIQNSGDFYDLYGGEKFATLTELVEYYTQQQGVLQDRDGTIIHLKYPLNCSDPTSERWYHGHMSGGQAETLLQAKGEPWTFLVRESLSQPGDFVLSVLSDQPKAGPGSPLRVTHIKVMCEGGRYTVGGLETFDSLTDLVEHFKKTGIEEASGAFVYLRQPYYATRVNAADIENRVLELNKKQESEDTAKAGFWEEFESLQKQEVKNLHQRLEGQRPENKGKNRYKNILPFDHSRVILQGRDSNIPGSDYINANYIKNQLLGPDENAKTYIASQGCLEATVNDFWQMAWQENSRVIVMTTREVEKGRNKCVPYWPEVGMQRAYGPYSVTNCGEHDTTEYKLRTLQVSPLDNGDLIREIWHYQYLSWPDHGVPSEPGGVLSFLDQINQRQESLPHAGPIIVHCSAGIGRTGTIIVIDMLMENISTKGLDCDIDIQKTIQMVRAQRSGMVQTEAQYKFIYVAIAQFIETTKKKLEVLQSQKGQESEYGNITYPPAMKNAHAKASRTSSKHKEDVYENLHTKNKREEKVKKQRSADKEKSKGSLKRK

## COC1=CC(c2ccco2)=N/C1=C\c1ccc[nH]1
[1]
  pIC50: < 4.40
[2]
  Activity: inactive
[3]
  Activity: inactive
[4]
  Activity: inactive
[5]
  inhibition: inactive
[6]
  Activity: inactive

## COC1=CC(c2cc3ccccc3n2C(=O)OC(C)(C)C)=N/C1=C\c1ccc[nH]1
[1]
  pIC50: < 4.40

## COC1=CC(c2cc3ccccc3[nH]2)=N/C1=C\c1ccc(-c2cc3ccccc3[nH]2)[nH]1
[7]
  inhibition: Active
[1]
  pIC50: 4.80
[2]
  Activity: Active
[8]
  Activity: Active
[3]
  Activity: Active
[4]
  Activity: Active
[5]
  inhibition: Active
[6]
  Activity: Active

## COc1cc(-c2cc3ccccc3n2C(=O)OC(C)(C)C)[nH]c1/C=C1\C(=O)Nc2ccccc21
[1]
  pIC50: < 4.40

## COC1=CC(c2cc3ccccc3[nH]2)=N/C1=C\c1[nH]c(C)cc1C [OBATOCLAX]
[1]
  pIC50: 4.92

## COC1=CC(c2cccs2)=N/C1=C\c1ccc[nH]1
[1]
  pIC50: < 4.40

## COc1cc(-c2cc3ccccc3[nH]2)[nH]c1C1SCCCS1
[1]
  pIC50: < 4.40

## COC1=CC(c2cc3ccccc3n2C(=O)OC(C)(C)C)=N/C1=C\c1[nH]c(C)cc1C
[1]
  pIC50: 4.55

## COC1=CC(c2cccs2)=N/C1=C\c1[nH]c(C)cc1C
[1]
  pIC50: < 4.40

## COc1cc(-c2cc3ccccc3n2C(=O)OC(C)(C)C)[nH]c1/C=C1/SC(=O)NC1=O
[1]
  pIC50: < 4.40

## COC1=CC(c2cc3ccccc3[nH]2)=N/C1=C\c1cccs1
[1]
  pIC50: < 4.40

## COC1=CC(c2cccs2)=N/C1=C\c1cccs1
[1]
  pIC50: 4.59

## COC1=CC(c2cc3ccccc3[nH]2)=N/C1=C\c1ccc[nH]1
[7]
  inhibition: Active
[1]
  pIC50: 4.88
[2]
  Activity: Active
[8]
  Activity: Active
[3]
  Activity: Active
[4]
  Activity: Active
[5]
  inhibition: Active
[6]
  Activity: Active

## COc1cc(-c2cc3ccccc3[nH]2)[nH]c1/C=C1/SC(=O)NC1=O
[1]
  pIC50: 4.56

## COC1=CC(c2cc3cc(Br)ccc3[nH]2)=N/C1=C\c1ccc[nH]1
[7]
  inhibition: Active
[1]
  pIC50: 5.20
[2]
  Activity: Active
[8]
  Activity: Active
[3]
  Activity: Active
[4]
  Activity: Active
[5]
  inhibition: Active
[6]
  Activity: Active

## COc1cc(-c2cc3ccccc3[nH]2)[nH]c1/C=C1\C(=O)Nc2ccccc21
[1]
  pIC50: 4.45

Source: ChEMBL document CHEMBL2169881, “Synthesis and biological activity of obatoclax derivatives as novel and potent SHP-1 agonists” (Eur J Med Chem, 2012)
